beta cell repl = inducers of MIN6 beta-cell proliferation, primary screen, ATP luminescence, uHTS. AID 2380, 2010. proliferation, % at 10 µM. MIN6 cells proliferation, ATPlite luminescence, 48 h; cells starved in 0.2% serum; 100% = growth in 10% serum. hit rate 0.29% among 330,000;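 active = compounds whose signal lies at least 3.5 SD above the mean of all wells on their plate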;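 also: 0% = DMSO-treated cells in low-serum medium and 100% = 10% serum control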
hiPSC survival = enhancers of single-cell hiPSC survival, primary screen, ATPlite luminescence; 100% = ROCK inhibitor wells, 0% = DMSO; survival enhancement, % at 20 µM; hit rate 0.044% among 360,000; AID 602274, 2012; in the data active = survival enhancement above about 18%;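 also: cells exposed to compounds for 16 hours before the ATP read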
Rev-erbA mod = modulators of Rev-erb alpha DNA binding, primary screen, biochemical, FITC-DNA, fluorescence polarization, uHTS. Rev-erbα–FITC-DNA binding, 90 min. activity, % at 10 µM. hit rate 0.79% among 370,000. AID 1259318, 2017;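 active = activity above about 14%, limit read from the data; passing the limit was not always enough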;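 also: 0% = DMSO wells with 35 nM protein and 100% = DMSO wells with 750 nM protein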
Target sequence (P20393 whole entry, looked up): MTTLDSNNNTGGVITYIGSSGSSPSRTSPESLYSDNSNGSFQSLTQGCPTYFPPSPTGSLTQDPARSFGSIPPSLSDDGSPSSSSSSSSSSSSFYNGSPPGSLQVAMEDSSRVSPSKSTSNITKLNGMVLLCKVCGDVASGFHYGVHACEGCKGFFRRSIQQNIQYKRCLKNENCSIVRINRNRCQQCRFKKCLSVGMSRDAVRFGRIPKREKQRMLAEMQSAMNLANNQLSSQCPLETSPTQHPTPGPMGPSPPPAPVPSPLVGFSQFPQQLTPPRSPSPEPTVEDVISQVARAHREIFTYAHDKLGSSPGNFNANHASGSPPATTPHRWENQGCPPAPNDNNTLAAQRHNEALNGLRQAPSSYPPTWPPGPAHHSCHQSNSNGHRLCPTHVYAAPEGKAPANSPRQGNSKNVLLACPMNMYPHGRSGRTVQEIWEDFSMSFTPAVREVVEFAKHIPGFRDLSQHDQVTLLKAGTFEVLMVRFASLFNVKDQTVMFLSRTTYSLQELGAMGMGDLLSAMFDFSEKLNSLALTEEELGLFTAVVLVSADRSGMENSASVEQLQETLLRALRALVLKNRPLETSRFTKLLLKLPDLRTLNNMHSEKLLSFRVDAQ
PG9 binder = binders of HIV-1 gp120 antibody PG9, primary screen, biochemical, TR-FRET. TR-FRET gp120-PG9 antibody binding. inhibition, % at 6.7 µM. hit rate 0.43% among 360,000. AID 624416, 2012; in the data active = inhibition above about 8.5%
T cruzi inh = inhibitors of intracellular T. cruzi growth, primary screen, luminescence, NIH3T3 host cells | hit rate 1.4% among 300,000 | inhibition, % (no concentration beside the values) | T. cruzi beta-gal in NIH3T3, 90 h | AID 1885, 2009;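 active = mean inhibition across valid replicates above about 55%, limit read from the data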;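 also: signal also drops with host cell toxicity which is not excluded here; 0% = plate median of DMSO wells and 100% = zero luminescence signal; higher percent means less beta-gal luminescence so fewer parasites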
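System: mouse NIH/3T3 fibroblasts infected with β-gal-expressing T. cruzi Tulahuen C4 / Input: NIH/3T3 cells, 5,000 per well / Buffer or medium: Low-serum DMEM with 2% FBS / Probe or stimulus: 5000 reporter trypomastigotes per well / Schedule: ≥90 h infection period, 3 h prior cell attachment / Measured by: GalScreen luminescence, 60 min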
H9c2 TAG inh = inhibitors of triacylglycerol accumulation, primary screen, cell-based, uHTS, fluorescence, H9c2; inhibition, % at 12.5 µM; H9c2 cells, Nile Red lipid (TAG) fluorescence; cells loaded with 200 µM oleic acid; hit rate 0.66% among 230,000; AID 651582, 2012;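 active = pattern-corrected inhibition of lipid staining of at least 50% with the nuclear-stain viability signal not falling by more than 50%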;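 also: 0% = DMSO wells and 100% = triacsin C control wells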
PG9 bind confirm = binders of anti-gp120 antibody PG9, confirmation, biochemical, TR-FRET. TR-FRET PG9 antibody binding. hit rate 90% among 1,500. shares compounds with PG9 binder. AID 651571, 2012. inhibition, % at 6.7 µM; in the data active = inhibition above about 9%
PGV04 Ab binding = binders of control antibody PGV04, counter-screen for PG9 antibody binder project, biochemical, TR-FRET, distinct HIV envelope site. shares compounds with PG9 binder. TR-FRET PGV04 antibody-gp120 binding. inhibition, % at 6.7 µM. hit rate 95% among 1,500. AID 651604, 2012; in the data active = inhibition above about 9.5%
PG9 binder DR = small-molecule binders of antibody PG9, dose response, biochemical, TR-FRET, HIV-1 gp120 antibody. 95 tested, under 10 active. shares compounds with PG9 binder. IC50, µM. TR-FRET PG9 antibody-gp120 binding inhibition; in the data active = IC50 below about 10 µM
PGV04 DR counter = binders of control antibody PGV04, dose response, counter-screen for PG9 antibody binder project, biochemical, TR-FRET, distinct HIV envelope site; IC50, µM; shares compounds with PG9 binder; TR-FRET binding to control antibody PGV04; hit rate 20% among 95
PG126 DR counter = binders of control antibody PG126, dose response, counter-screen for PG9 antibody binder project, biochemical, TR-FRET, distinct HIV envelope site; shares compounds with PG9 binder; TR-FRET binding to antibody PG126, counterscreen; IC50, µM; hit rate 20% among 95
* marks the source's active call; other numbers are inactive results; i = inactive; · = no result shown. Compounds with a hit are over-represented: about 2.9% of the library has one in this group of screens. Rule as the data show it, unless noted: active = IC50 below about 9 µM; inactive = the rest.

SMILES	beta cell repl	hiPSC survival	Rev-erbA mod	PG9 binder	T cruzi inh	H9c2 TAG inh	PG9 bind confirm	PGV04 Ab binding	others
CCCC[n+]1ccn(-c2nc3ccccc3nc2[N-]S(=O)(=O)c2ccc(Cl)cc2)c1	2	1	20	17*	-2	2	28*	34*
CC(C)c1nc2sc3c(=O)[nH]cnc3c2c2c1CCC2	-1	1	6	9.6*	-1	·	20*	26*
Oc1c(C(c2cccs2)N2CCN(c3ccccc3)CC2)ccc2cccnc12 (stereo unspecified)	-5	·	·	·	·	·	·	·
O=C(c1ccc2nc[nH]c2c1)N1CCc2ccccc2C1	-1	0	6	0	42	-13	·	·
COc1ccc(NS(=O)(=O)c2cccc(C(=O)N/N=C/c3ccc(O)cc3)c2)cc1	-1	0	1	-1	-13	-16	·	·
COc1ccc(CC(=O)NNC(=S)NC(=O)c2cc(OC)c(OC)c(OC)c2)cc1	·	2	1	-1	·	12	·	·
COc1ccc(C(=O)Nc2ccc(S(=O)(=O)N3CCCC3)cc2)c(OC)c1	3	1	15	11*	77*	·	13*	17*
CCCn1c2c(c(O)c(C(=O)NC)c1=O)CCCC2	-6	-3	3	-1	-2	12	·	·
NC(N)=N/N=C/c1ccc(Cl)c(Cl)c1	-4	-1	0	-3	53	24	·	·
COC(=O)c1ccc2ccn(CC(=O)NC3CCCCC3)c2c1	-2	-2	8	16*	2	-9	20*	32*
Cc1cccc(NC(=O)C2CCCN2S(=O)(=O)c2ccc3c(c2)n(C)c(=O)c(=O)n3C)c1 (stereo unspecified)	-2	1	2	0	-9	0	·	·
COCCCNC(=O)c1cc2c(-c3ccc(Cl)cc3)nn(C)c2s1	-4	-1	-10	-3	3	43	·	·
FC(F)(F)c1cccc(NC(=S)Nc2ccc(Cl)c(Cl)c2)c1	-4	-1	0	-3	48	-10	·	·
CCc1cc2c(SCC(=O)NC(=O)c3cccn3C)ncnc2s1	1	-2	4	21*	18	·	18*	34*
O=C(CSc1ccc2nnc(-c3cccc(F)c3)n2n1)N1CCCc2ccccc21	0	-2	1	9.1*	19	·	18*	39*
Cc1cccc(NC(=O)c2sc(NC(=O)COc3ccccc3)c(C#N)c2C)c1C	1	2	10	1	-21	·	·	·
COCCCn1c(C(=O)N2CCOCC2)cc2c(=O)n3cccc(C)c3nc21	3	1	-2	0	-7	22	·	·
CCOc1ccccc1-c1nc(C(N)=O)c2[nH]c(=O)n(-c3ccccc3)c2n1	3	2	-6	19*	8	·	28*	58*
S=c1[nH]ncc2ccccc12	1	2	4	0	-17	·	·	·
CCC(C)(C)n1nnnc1C(C(C)C)N1CCSCC1 (stereo unspecified)	4	-1	-2	0	-2	·	·	·
S=c1[nH]ccc2ccccc12	·	-2	-5	11*	·	-10	4	11*
COc1cc(CN(C2CCCCC2C)S(=O)(=O)c2ccc(S(=O)(=O)NC3CC3)cc2)cc(OC)c1OC (stereo unspecified)	-5	3	-2	11*	49	·	7	6	PG9 binder DR=>67;PGV04 DR counter=>67;PG126 DR counter=>67
CCOC(=O)[C@@H]1[C@H]2COc3ccc(Br)cc3[C@@H]2N2C(=O)N(c3ccc(F)cc3)C(=O)[C@@]12C	0	11	12	0	·	22	·	·
O=C(Nc1ccccn1)c1cc(-c2ccc(Cl)s2)nc2ccccc12	-5	0	0	-1	·	14	·	·
COc1cccc2cc(C(=O)Nc3cccnc3N3CCOCC3)c(=O)oc12	-2	2	-5	9.7*	0	5	4	7
SMILES	beta cell repl	hiPSC survival	Rev-erbA mod	PG9 binder	T cruzi inh	H9c2 TAG inh	PG9 bind confirm	PGV04 Ab binding	others
COc1cc(OC)cc(-c2c(Sc3ccccc3)c3cc(-c4ccc(OC)c(OC)c4)ccc3n2C)c1	·	-1	14	19*	·	·	34*	19*	PG9 binder DR=i;PGV04 DR counter=i;PG126 DR counter=i
COc1ccc2[nH]c(=O)c(COC(=O)c3cccs3)cc2c1	0	-2	3	33*	-2	·	16*	26*
CC(C)[C@H](NC(=O)OCc1ccccc1)C(=O)OCC(=O)NC1CCCCC1	-2	-2	-7	-1	7	-15	·	·
O=C(Cn1c(=O)c2cccn2c2ccccc21)NCCc1ccccc1	-3	2	7	11*	1	·	19*	27*
O=C(Nc1ccsc1C(=O)NC1CCCCC1)c1ccccc1	-4	-2	15	28*	32	·	25*	31*
Nc1ncccc1OCc1ccc(Br)cc1	-1	0	1	-2	-1	-4	·	·
CCOC(=O)CN1C(=O)NC2NC(=O)NC21 (stereo unspecified)	3	1	-4	1	-4	-8	·	·
CCOC(=O)c1ccc(Nc2ncnc3ccc(C)cc23)cc1	0	-2	7	8.9*	21	9	14*	22*
O=C(O)c1cc(-c2ccc3c(c2)OCO3)nc2ccc(Br)cc12	-4	2	0	20*	-6	-5	28*	34*
COc1cccc(-c2cc(C(F)(F)F)c(C#N)c(=O)[nH]2)c1	-1	0	-6	2	1	8	·	·
O=C(N/N=C/c1cccc(Oc2ccccc2)c1)c1ccc(O)cc1O	-3	0	0	-2	6	10	·	·
